# TRPC4 PAM: allosteric potentiators of mouse TRPC4 channel. Q9QUQ5. HEK293 TRPC4beta/mu-opioid, DAMGO EC20, Fluo-4 Ca2+ flux; stronger effect = higher value. B-score at 10 µM. 310,000 compounds, 0.42% hits;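 active means B-score of calcium response area above 5 SD of library B-scores, with initial fluorescence ratio within 5 SD of library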;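 further: B-score of integrated fluorescence ratio over time as area under calcium response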
# TRPC4 act: opens the mouse TRPC4 cation channel; Q9QUQ5; 310,000 compounds, 0.49% hits; HEK293 TRPC4beta/mu-opioid, Fluo4 calcium fluorescence; stronger effect = higher value; B-score at 10 µM;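 active means B-score above 5 SD of library B-scores, and initial fluorescence ratio not above library mean plus 5 SD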;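 further: positive B-score marks a calcium rise read as TRPC4 activation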
#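 Material: HEK293 stable line with TRPC4beta plus mu-opioid receptor; technique: Fluo4 calcium-sensitive dye fluorescence, kinetic, 1 Hz baseline; timing: Fluo4 dye loading 45 min at room temperature, 110 s recording; controls: assay buffer as low control, maximal DAMGO as high control; read-out: integrated baseline-normalised fluorescence ratio, converted to per-well B score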
# TRPC6 inhibitor: blocks the mouse TRPC6 cation channel | Q61143 | HEK293-TRPC6, membrane potential dye, ACh-evoked depolarization; stronger effect = lower value | B-score at 10 µM | 310,000 compounds, 1.1% hits | AID 2553;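 active means B-score under library mean minus 3 SD, initial fluorescence not abnormally high, positive integrated signal ratio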;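 further: B-score derived from integrated fluorescence ratio over the kinetic read; more negative B-score means stronger inhibition of depolarization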
# Target sequence (Q61143 whole entry, looked up): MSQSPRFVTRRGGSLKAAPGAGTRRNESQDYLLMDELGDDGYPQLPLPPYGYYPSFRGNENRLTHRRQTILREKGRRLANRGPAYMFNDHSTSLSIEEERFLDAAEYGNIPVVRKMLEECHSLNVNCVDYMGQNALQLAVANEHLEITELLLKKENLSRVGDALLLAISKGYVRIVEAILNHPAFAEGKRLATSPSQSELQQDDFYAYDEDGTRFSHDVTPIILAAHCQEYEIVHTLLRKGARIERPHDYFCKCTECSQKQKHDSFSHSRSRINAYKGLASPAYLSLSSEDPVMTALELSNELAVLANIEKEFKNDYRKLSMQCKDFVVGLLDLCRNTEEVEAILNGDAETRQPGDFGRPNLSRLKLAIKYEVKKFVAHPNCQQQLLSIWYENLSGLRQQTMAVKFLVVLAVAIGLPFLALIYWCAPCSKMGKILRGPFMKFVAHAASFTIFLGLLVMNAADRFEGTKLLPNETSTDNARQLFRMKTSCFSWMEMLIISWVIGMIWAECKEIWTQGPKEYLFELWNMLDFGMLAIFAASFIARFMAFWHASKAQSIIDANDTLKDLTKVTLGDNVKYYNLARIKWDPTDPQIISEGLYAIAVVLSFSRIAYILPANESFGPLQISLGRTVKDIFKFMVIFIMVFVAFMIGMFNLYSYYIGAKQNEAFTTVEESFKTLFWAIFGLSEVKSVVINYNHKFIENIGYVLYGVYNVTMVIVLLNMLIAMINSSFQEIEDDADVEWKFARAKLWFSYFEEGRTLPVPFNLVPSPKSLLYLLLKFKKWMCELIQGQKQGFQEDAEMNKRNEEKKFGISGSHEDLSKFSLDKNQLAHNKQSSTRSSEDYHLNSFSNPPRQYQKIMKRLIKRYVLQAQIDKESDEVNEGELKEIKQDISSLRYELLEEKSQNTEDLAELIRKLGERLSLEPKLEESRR
# TRPC6 activator: activates the mouse TRPC6 cation channel; B-score at 10 µM; 310,000 compounds, 0.13% hits; HEK293-TRPC6 membrane potential dye fluorescence; stronger effect = higher value;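 active means B-score of the integrated fluorescence ratio above library mean plus 3 SD, and starting fluorescence ratio within library mean plus 5 SD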;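 further: higher score means more depolarization so channel activation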
# TRPC4 inh: TRPC4 (mouse) channel inhibition; B-score at 10 µM; 300,000 compounds, 0.39% hits; AID 2247; Q9QUQ5; HEK293 TRPC4beta/mu-opioid, DAMGO-evoked Fluo4 calcium flux; stronger effect = lower value;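 active means B-score over 3 SD under the library average, no early fluorescence shift, positive overall ratio signal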
#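 Assay system: Stable TRPC4beta/mu-opioid receptor HEK293 cells | Reagent: DAMGO in two steps, submaximal then maximal | Compound dosing: Single concentration per test compound | Signal: Fluo4 Ca2+ flux fluorescence | Evaluation: Per-well B score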
# TRPC4 sel inh 2: second check of whether TRPC6 inhibitors also affect mouse TRPC4. shares compounds with TRPC6 inhibitor. HEK293 TRPC4/MOR, membrane potential dye fluorescence; channel activated by saturating DAMGO dose. inhibition, % at 10 µM. 920 compounds, 42% hits;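 active means compounds whose fluorescence signal differed from control wells by over 3 SD, either direction, in both duplicate plates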
# TRPC4 spec: mouse TRPC4 off-target activity of TRPC6 inhibitors; shares compounds with TRPC6 inhibitor; HEK293 TRPC4/mu-opioid, membrane potential fluorescence; activity change, negative = inhibition, % at 10 µM; 920 compounds, 61% hits;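 active means rise or fall in signal beyond 3 SD of buffer-only wells in both replicate plates, either sign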;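 further: integrated kinetic ratio of fluorescence range over baseline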
# HEK293 MPD ctr 2-1: parental HEK293 nonspecific activity of TRPC6 inhibitors, second screen; 920 compounds, 31% hits; AID 2779; shares compounds with TRPC6 inhibitor; signal change vs control, % at 10 µM; parental HEK293 membrane potential dye fluorescence; maximal acetylcholine challenge after compound addition;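 active means membrane potential signal moving either way by over 3 SD of the maximum-effect control, in both duplicate plates, meaning non-specific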
# HEK293 MPD ctr-1: checks TRPC6 inhibitor effects in parental HEK293 cells; shares compounds with TRPC6 inhibitor; parental HEK293 membrane potential dye fluorescence; membrane potential signal change, % at 10 µM; 920 compounds, 60% hits;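 active means membrane potential signal shifting up or down by more than 3 SD of buffer-only wells, on both duplicate plates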
# HEK293 MPD ctr-2: counter-screen for TRPC6 modulators: effect in parental HEK293 cells; membrane potential signal change, % at 10 µM; shares compounds with TRPC6 inhibitor; 2,400 compounds, 51% hits; membrane potential dye fluorescence;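 active means membrane potential signal moves up or down beyond 5 SD from buffer-only wells, on both duplicate plates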
# HEK293 MPD ctr 2-2: parental HEK293 nonspecific activity of TRPC6 modulators, second screen; 2,400 compounds, 14% hits; shares compounds with TRPC6 inhibitor; membrane potential dye fluorescence; after compound, maximal acetylcholine stimulation; inhibition, % at 10 µM;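 active means membrane potential signal drops by more than 5 SD from the mean control signal, in both duplicate plates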;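 further: plate controls were acetylcholine ECmax control wells for no effect and buffer only wells for full effect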
# TRPC4/MOR mod: tests whether TRPC6 modulators also affect mouse TRPC4; percent change from control (negative = decrease, positive = increase), % at 10 µM; shares compounds with TRPC6 inhibitor; 2,400 compounds, 69% hits; HEK293 TRPC4/mu-opioid, membrane potential fluorescence;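 active means membrane potential signal moved up or down beyond 5 SD of buffer control wells, in both duplicate plates, actives on both sides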;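 further: plate controls were assay buffer wells for no effect and DAMGO maximal-effect wells for full effect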
# TRPC4/MOR inh 2: second selectivity test of TRPC6 modulators against mouse TRPC4. shares compounds with TRPC6 inhibitor. HEK293 TRPC4/mu-opioid, membrane potential dye fluorescence; stimulated with maximal-effect DAMGO. inhibition, % at 10 µM. 2,400 compounds, 55% hits. AID 488928;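 active means drop in membrane potential signal beyond 5 SD of the control wells in both duplicate plates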;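 further: TRPC4 counter screen for TRPC6 hits run under conditions tuned for TRPC6 not TRPC4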
# TRPC6 inh conf: mouse TRPC6 inhibitor confirmation. shares compounds with TRPC6 inhibitor. HEK293-TRPC6, membrane potential dye, ACh-evoked depolarization. inhibition, % at 10 µM. 3,300 compounds, 43% hits. AID 488960;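 active means fluorescence ratio falls more than 5 SD below the full-stimulation control mean, in both duplicate runs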;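 further: integrated fluorescence ratio of peak minus minimum over baseline after agonist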
# TRPC6 act conf: mouse TRPC6 activator confirmation. shares compounds with TRPC6 inhibitor. HEK293-TRPC6 membrane potential dye fluorescence, FDSS. activation, % at 10 µM. 2,800 compounds, 11% hits. AID 488961;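 active means ratio signal rise beyond 5 SD above unstimulated control wells' mean, seen in both duplicate runs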;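 further: plate controls were buffer EC0 wells for no effect and acetylcholine ECmax response for full effect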
# Starred values were filed as active, the others as inactive; i = inactive; . = no result given. This is a sample that favours compounds with a hit; in the whole collection about 2.3% have one here.
SMILES,TRPC4 PAM,TRPC4 act,TRPC6 inhibitor,TRPC6 activator,TRPC4 inh,HEK293 MPD ctr-2,HEK293 MPD ctr 2-2,TRPC4/MOR mod,TRPC4/MOR inh 2,TRPC6 inh conf,TRPC6 act conf,others
COc1ccc(CCC(=O)N/N=C/c2ccc3c(c2)OCO3)cc1,i,i,i,i,i,.,.,.,.,.,.,
CCCCn1cnc2sc3c(c2c1=N)CCCC3,i,i,-7.1*,i,i,.,.,.,.,i,i,TRPC4 sel inh 2=62%*;TRPC4 spec=-17%*;HEK293 MPD ctr 2-1=i;HEK293 MPD ctr-1=-228%*
C#CCNC(=O)C1=C[C@@H](c2cn(C(C)=O)c3ccccc23)C[C@@H](OCc2ccc(CO)cc2)O1,i,i,i,i,i,.,.,.,.,.,.,
COc1cccc(CNC(=O)CCC2CCCN(c3cc(C)nc(N4CCCC4)n3)C2)c1 (stereo not given),i,i,-6.1*,i,i,i,i,-9.0%*,43%*,48%*,i,
O=c1cc(C(F)(F)F)[nH]c2c(C(F)(F)F)cccc12,i,i,-10*,i,i,.,.,.,.,83%*,.,TRPC4 sel inh 2=66%*;TRPC4 spec=58%*;HEK293 MPD ctr 2-1=i;HEK293 MPD ctr-1=32%*
S=c1[nH]nc(C2CCCCC2)n1/N=C/c1c(Cl)cccc1Cl,i,i,i,i,i,.,.,.,.,.,.,
CC(C)(C)C1CCC(=O)N(CCSc2ccccc2)CC1 (stereo not given),i,i,-5.2*,i,i,190%*,i,44%*,i,i,.,
CCOC(=O)N1CCN(C(=O)CSc2nc3ccccc3c(=O)n2-c2ccccc2)CC1,i,i,i,17*,i,118%*,i,30%*,i,.,172%*,
COc1cc([N+](=O)[O-])ccc1-c1ccc(/C=N/NC(=O)c2ccccc2O)o1,i,i,i,i,i,.,.,.,.,.,.,
Cc1ccc(NC2CCCN(C(=O)c3cnc4ccccn4c3=O)C2)cc1C (stereo not given),i,i,i,i,i,.,.,.,.,.,.,
COc1cccc(C2c3c(C)nn(-c4ccc([N+](=O)[O-])cc4)c3N=C3C(=O)Nc4ccccc4N32)c1 (stereo not given),i,i,-5.7*,i,i,i,i,i,54%*,i,i,
CNc1nc(-c2ccc3c(c2)CCN3C(=O)CC(C)(C)C)c(C)s1,i,i,i,i,i,.,.,.,.,.,.,
O=C(CN(C(=O)CCC(=O)Nc1nccs1)c1ccc2c(c1)OCO2)NCc1ccccc1,i,i,i,i,i,.,.,.,.,.,.,
O=C(CN1CCS(=O)(=O)CC1)N/N=C/c1cccc(C(F)(F)F)c1,i,i,-5.3*,i,i,i,i,i,i,i,i,
CC(OC(=O)/C=C/c1ccccc1)C(=O)Nc1cccc(C#N)c1 (stereo not given),i,i,i,i,i,.,.,.,.,.,.,
Oc1ccccc1N=Cc1c(O)ccc2ccccc12,i,i,-5.3*,i,i,i,i,38%*,i,i,.,
CCCCc1nc2ccccc2c(N)c1CCC (tested in a mixture with another compound),i,i,-7.6*,i,-6*,.,.,.,.,59%*,i,TRPC4 sel inh 2=15%*;TRPC4 spec=i;HEK293 MPD ctr 2-1=i;HEK293 MPD ctr-1=0.7%*
Cc1cc(NCc2ccccn2)nc2ccccc12,i,i,-8.9*,i,i,.,.,.,.,95%*,i,TRPC4 sel inh 2=49%*;TRPC4 spec=-20%*;HEK293 MPD ctr 2-1=i;HEK293 MPD ctr-1=-292%*
Cn1cc(CN(CCCN2CCOCC2)C(=S)Nc2cccc(Cl)c2)c2ccccc21,i,i,-6.8*,i,i,.,.,.,.,i,i,TRPC4 sel inh 2=i;TRPC4 spec=i;HEK293 MPD ctr 2-1=258%*;HEK293 MPD ctr-1=i
O=C(N[C@H](Cc1cc(=O)[nH]c2ccccc12)C(=O)O)c1ccc(Cl)cc1,i,i,i,i,i,.,.,.,.,.,.,
COc1ccc(CNC(=O)Cn2nnc3ccccc3c2=O)cc1,i,i,i,i,i,.,.,.,.,.,.,
CCOc1ccc2nc(C)cc(Nc3ccc4c(c3)OCCO4)c2c1,i,i,-9.8*,i,i,.,.,.,.,i,i,TRPC4 sel inh 2=i;TRPC4 spec=-13%*;HEK293 MPD ctr 2-1=i;HEK293 MPD ctr-1=-178%*
CCCCN(CCCC)CCCNC(=O)C12CN(Cc3ccccc3)CC1C(c1cccc([N+](=O)[O-])c1)=NO2 (stereo not given),i,i,-7.5*,i,i,.,.,.,.,i,i,TRPC4 sel inh 2=60%*;TRPC4 spec=i;HEK293 MPD ctr 2-1=i;HEK293 MPD ctr-1=i
CCN(CC)S(=O)(=O)c1ccc(N2CCCCC2)c(NC(=O)C2=COCCO2)c1,i,i,-6*,14*,i,178%*,i,33%*,i,88%*,154%*,
COC(=O)[C@@]12CCCN1[C@H](c1ccc(-c3ccccc3)cc1)[C@H]1C(=O)N(C)C(=O)[C@H]12,i,i,i,i,i,.,.,.,.,.,.,
CS(=O)(=O)NCCNc1ccc(Cl)cc1[N+](=O)[O-],i,i,i,i,i,.,.,.,.,.,.,
O=C(NC1CCCCC1)c1ccc(CNc2nc(=S)[nH]c3ccccc23)cc1,i,i,i,i,i,.,.,.,.,.,.,
C/C(=N/OC(=O)c1c(-c2ccccc2Cl)noc1C)c1cnccn1,i,i,-6*,i,i,108%*,i,21%*,i,52%*,.,
Cc1ccc(CNC(=O)C2(S(=O)(=O)c3ccccc3)CC=CC2)cc1,i,i,i,i,i,.,.,.,.,.,.,

# Source: PubChem BioAssay (Johns Hopkins Ion Channel Center)
